Experimental data pooled from the literature.
Protocols differ between the studies behind these lines.
ELANE: Neutrophil elastase (ELANE, Homo sapiens, UniProt P08246)
RXFP3: Relaxin-3 receptor 1 (RXFP3, Homo sapiens, UniProt Q9NSD7)
MUSK: Muscle, skeletal receptor tyrosine-protein kinase (MUSK, Homo sapiens, UniProt O15146)
SMUG1: SMUG1 (Homo sapiens, UniProt Q53HV7)
EGFR L858R/T790M: Epidermal growth factor receptor (EGFR, Homo sapiens, UniProt P00533, L858R/T790M)
Ephx2: Bifunctional epoxide hydrolase 2 (Ephx2, Mus musculus, UniProt P34914)
BACE1: Beta-secretase 1 (BACE1, Homo sapiens, UniProt P56817)
Delta-aminolevulinic acid dehydratase C162A/K59N: Delta-aminolevulinic acid dehydratase (Homo sapiens, UniProt P13716, C162A/K59N)
BRAF: Serine/threonine-protein kinase B-raf (BRAF, Homo sapiens, UniProt P15056)

Nc1ncc(-c2nc(N3CCOCC3)nc(N3C[C@H]4CC[C@@H](C3)O4)n2)c(C(F)F)n1
IC50 (Serine/threonine-protein kinase mTOR (MTOR, Homo sapiens, UniProt P42345); ligand displacement, TR-FRET): 42.2 nM

Cc1cccc(C(=O)Oc2c(Cl)nnc3ccccc23)c1
IC50 (ELANE; enzyme activity, inhibitor, fluorescence): 4800 nM

O=C(Nc1ccc(-c2nc(-c3ccc(Cl)cc3)no2)cc1)C1CC(=O)N(Cc2cccnc2)C1 (stereo not drawn)
IC50 (RXFP3; cAMP, antagonist, TR-FRET): 1490 nM

Cc1cc(Nc2cc(CN3CCOCC3)c3nc(C)c(Cc4ccc(Cl)cc4F)n3n2)n[nH]1
IC50 (MUSK; enzyme activity, inhibitor, TR-FRET): 147 nM

CN1CCN(c2ccc(Nc3ncc4cc(C#N)c(=O)n(C5CCCC5)c4n3)cc2)CC1
IC50 (Ephrin type-B receptor 2 (EPHB2, Homo sapiens, UniProt P29323); enzyme activity, inhibitor): 86.8 nM

COc1cc(NC(=O)N2CCC(n3c(=O)[nH]c4c(Br)cccc43)CC2)ccc1C
IC50 (SMUG1; enzyme activity, inhibitor): > 100000 nM

C=CC(=O)Nc1cc(Nc2nccc(-c3cn(C4CC4)c4ccccc34)n2)c(OC)cc1N(C)CCN(C)C
IC50 (Epidermal growth factor receptor (EGFR, Homo sapiens, UniProt P00533, D761Y); enzyme activity, inhibitor, TR-FRET): 0.84 nM

CC[C@@H](C(=O)Nc1ccc(C(N)=O)c(F)c1)n1cc(OC)c(-c2cc(Cl)ccc2-n2cc(C(F)(F)F)nn2)cc1=O
IC50 (Tissue-type plasminogen activator (PLAT, Homo sapiens, UniProt P00750); enzyme activity, inhibitor): > 10000 nM

O=C(N/N=C/c1cccn1CCN1CCOCC1)Nc1cc2c(Nc3ccc(F)c(Cl)c3)ncnc2cc1O[C@H]1CCOC1
IC50 (EGFR L858R/T790M; enzyme activity, inhibitor): 16.7 nM

Cc1ncsc1-c1ccc(CNC(=O)[C@@H]2C[C@@H](O)CN2C(=O)[C@@H](NC(=O)C2(F)CC2)C(C)(C)C)c(OCCOCCOCCN2CCN(c3cc(-c4ccccc4O)nnc3N)CC2)c1
IC50 (SWI/SNF-related matrix-associated actin-dependent regulator of chromatin subfamily A member 2, bromodomain (SMARCA2, Homo sapiens, UniProt P51531); ligand displacement, TR-FRET): 2400 nM

NCCCC[C@H](NC(=O)[C@@H]1CCCN1C(=O)[C@@H]1CSSC[C@H](N)C(=O)N[C@@H](Cc2ccc(O)cc2)C(=O)N[C@@H](Cc2ccccc2)C(=O)N[C@@H](CCC(N)=O)C(=O)N[C@@H](CC(N)=O)C(=O)N1)C(=O)NCC(N)=O
IC50 (Vasopressin V2 receptor (AVPR2, Homo sapiens, UniProt P30518); ligand displacement, radioligand; cell membranes): 14 nM

CCC(C)(O)C(=O)N1CCC(NC(=O)Nc2ccc(OC(F)(F)F)c(F)c2)CC1 (stereo not drawn)
IC50 (Ephx2; enzyme activity, inhibitor): 13 nM

CC(C)=CCCC(C)=CCc1c(O)cc(O)c2c(=O)c(-c3ccc(O)cc3O)coc12
IC50 (BACE1; enzyme activity, inhibitor): 45000 nM

O=Cc1cc(Br)cc(Br)c1O
IC50 (Delta-aminolevulinic acid dehydratase C162A/K59N; enzyme activity, inhibitor, absorbance; pH 8, with preincubation): 22000 nM

Nc1ncc2c(n1)-c1c([nH]c3ccc(-c4ccc(F)cc4)cc13)CCC2
IC50 (Non-receptor tyrosine-protein kinase TYK2, JH2 (TYK2, Homo sapiens, UniProt P29597); target engagement in cells, BRET): > 10000 nM

O=C(Nc1ccc(-c2nc(-c3ccccc3)no2)cc1)C1CC(=O)N(Cc2cccnc2)C1 (stereo not drawn)
IC50 (RXFP3; cAMP, antagonist, TR-FRET): 7690 nM

CCn1ncc2c1-c1cnc(N)c(c1)O[C@H](C)c1cc(F)ccc1-c1nn(C)nc1C2
IC50 (MUSK; enzyme activity, inhibitor, radiometric): 44 nM

CCCCn1c(Sc2ccc(Cl)cc2Cl)nc2c(N)ncnc21
IC50 (Endoplasmin (HSP90B1, Canis lupus familiaris, UniProt P41148); ligand displacement, FP): 800 nM

O=C(O)c1cccnc1Nc1cccc(C(F)(F)F)c1
IC50 (Delta-aminolevulinic acid dehydratase C162A/K59N; enzyme activity, inhibitor, absorbance; pH 8, with preincubation): 13000 nM

Oc1c2ccccc2c2c3c(cccc13)N=N2
IC50 (Non-receptor tyrosine-protein kinase TYK2 (TYK2, Homo sapiens, UniProt P29597); enzyme activity, inhibitor): 440 nM

CNc1nc(C)nc(N[C@H]2CCC[C@@H](C(=O)NCc3ccc(C#N)cc3C(F)(F)F)C2)n1
IC50 (Ephx2; enzyme activity, inhibitor): 4 nM

Cc1cccc(C(=O)n2ncc(=O)c3ccccc32)c1
IC50 (ELANE; enzyme activity, inhibitor, fluorescence): 56 nM

O=C(Nc1ccn(Cc2ccc(O)cc2C(F)(F)F)n1)c1c(F)cccc1F
IC50 (Short transient receptor potential channel 6 (TRPC6, Homo sapiens, UniProt Q9Y210); ion current, inhibitor): > 10000 nM

C[C@]1(C(=O)[C@H](CC2CCCCC2)NC(=O)[C@@H]2COCCCCCC(=O)N3CCC[C@H]3C(=O)N2)CO1
IC50 (Proteasome Macropain subunit MB1 (PSMB5, Homo sapiens, UniProt P28074); enzyme activity, inhibitor, fluorescence): > 10000 nM

CC(C)C[C@H](NC(=O)[C@H](Cc1ccccc1)NC(=O)[C@@H](N)Cc1ccc(O)cc1)C(=O)N[C@@H](Cc1ccccc1)C(=O)N[C@@H](CCCNC(=N)N)C(=O)N1CCC[C@H]1C(=O)N[C@@H](CCCNC(=N)N)C(=O)N[C@@H](CC(N)=O)C(N)=O
IC50 (Neuromedin-U receptor 2 (Mus musculus, UniProt Q8BZ39); ligand displacement, radioligand; cell membranes): 0.09 nM

O=C(O)Cc1ccccc1Nc1c(Cl)cccc1Cl
IC50 (Delta-aminolevulinic acid dehydratase C162A/K59N; enzyme activity, inhibitor, absorbance; pH 8, with preincubation): 9000 nM

Oc1ccc(-c2nc(-c3ccncc3)c(-c3ccc(F)cc3)[nH]2)cc1
IC50 (BRAF; cell-free assay, inhibitor): 1130 nM

[N-]=[N+]=N[C@H](CC(=O)NO)Cc1ccc(O)cc1
IC50 (Endoplasmic reticulum aminopeptidase 2 (ERAP2, Homo sapiens, UniProt Q6P179); enzyme activity, inhibitor, fluorescence): 59000 nM

CCCS(=O)(=O)Nc1ccc(F)c(C(=O)c2c[nH]c3ncc(-c4ccc(CNC(=O)COCC(=O)NCc5ccc(-c6cnc7[nH]cc(C(=O)c8c(F)ccc(NS(=O)(=O)CCC)c8F)c7c6)cc5)cc4)cc23)c1F
IC50 (Serine/threonine-protein kinase B-raf (BRAF, Homo sapiens, UniProt P15056, V600E); enzyme activity, inhibitor, ELISA): ~56 nM

CC(C)(C)n1nc(-c2cnc3cc(OC4CC4)ccc3c2)c(C(N)=O)c1N
IC50 (BRAF; cell-free assay): > 10000 nM

Cc1cccc(C(=O)n2ncc(=O)c3cc([N+](=O)[O-])ccc32)c1
IC50 (ELANE; enzyme activity, inhibitor, fluorescence): 260 nM

COc1ccc2c(Oc3ccc4c(C(=O)Nc5ccccc5N)cccc4c3)ccnc2c1
IC50 (BRAF; enzyme activity, inhibitor): > 500 nM

CN1CCCN=C1/C=C/c1cccc(O)c1
IC50 (Delta-aminolevulinic acid dehydratase C162A/K59N; enzyme activity, inhibitor, absorbance; pH 8, with preincubation): 18000 nM

CCN1CCN(c2c(Cl)cccc2NC(=O)c2ccc(Br)o2)CC1
IC50 (Mitogen-activated protein kinase 8 (MAPK8, Homo sapiens, UniProt P45983); enzyme activity, inhibitor, TR-FRET): 490 nM

C=C(Cl)C(=O)Nc1cc(Nc2nc(N3CCOCC3)c3sccc3n2)c(OC)cc1N(C)CCN(C)C
IC50 (EGFR L858R/T790M; enzyme activity, inhibitor, ELISA): 63 nM

O=C(Nc1ccc(-c2nc(-c3ccc(Br)cc3)no2)cc1)C1CC(=O)N(Cc2cccnc2)C1 (stereo not drawn)
IC50 (RXFP3; cAMP, antagonist, TR-FRET): 3080 nM

C=CC(=O)Nc1cc(Nc2nccc(Nc3cc(Cl)c(F)cc3C(C)(C)O)n2)c(OC)cc1N1CC[C@@H](N(C)C)C1
IC50 (Proto-oncogene tyrosine-protein kinase ROS (ROS1, Homo sapiens, UniProt P08922); enzyme activity, inhibitor; with preincubation): 937 nM

O=C(Nc1ccc(Br)cc1)N1CCC(n2c(=O)[nH]c3c(Br)cccc32)CC1
IC50 (SMUG1; enzyme activity, inhibitor): > 100000 nM

COc1ccc(-c2coc3cc(O)c(CC=C(C)C)c(O)c3c2=O)c(O)c1
IC50 (BACE1; enzyme activity, inhibitor): 42000 nM

CC(=O)N[C@H]1CSSC[C@@H](C(=O)N[C@H](Cc2c[nH]c3ccccc23)C(N)=O)NC(=O)[C@@H](Cc2ccccc2)NC(=O)[C@H](CCCNC(=N)N)NC1=O
IC50 (Melanocortin receptor 3 (MC3R, Homo sapiens, UniProt P41968); ligand displacement, radioligand): > 5000 nM

O=C(Nc1ccc(Cl)c(Cl)c1)N1CCC(n2c(=O)[nH]c3c(Br)cccc32)CC1
IC50 (SMUG1; enzyme activity, inhibitor): > 100000 nM

N#CC(C(=O)c1ccc(Cl)cc1Cl)=C1NC(=O)c2ccc(OCc3ccc4c(c3)OCO4)cc2N1
IC50 (Cytoplasmic dynein 2 heavy chain 1 (DYNC2H1, Homo sapiens, UniProt Q8NCM8); ATPase activity, inhibitor): 11000 nM

O=c1oc2c(O)c(O)cc3c(=O)oc4c(O)c(O)cc1c4c23
IC50 (DNA polymerase iota (Homo sapiens, UniProt Q9UNA4); enzyme activity, inhibitor): 81 nM

Cc1cc2cc(c1)C(=O)N[C@H]([C@H](O)CN(Cc1cccc(C(C)C)c1)C(=O)OC(C)(C)C)CCC/C=C/CCCC2=O
IC50 (BACE1; enzyme activity, inhibitor): > 10000 nM

COc1ccc(S(=O)(=O)ON=C2C=C(C)C(=O)C(C)=C2)cc1
IC50 (Histone acetyltransferase KAT5 (KAT5, Homo sapiens, UniProt Q92993); enzyme activity, inhibitor, radiometric): > 100000 nM
